# Experimental data: ChEMBL document CHEMBL5661971 (Cancer Res, 2006)
# Calls of active or inactive are those of the source. No cut-off for these calls is given here.
# Legend:
# [1] = Inhibition of MEK in human HMEC cells assessed as inhibition of ERK phosphorylation incubated for 60 mins by Western blotting analysis; type: cell-based; details: 1 h
# Procedure, shortened: (§1)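 Cells exposed for 60 min, then Western blot for phospho-ERK1/2 and total ERK1/2 with infrared imaging. […] DMSO control.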
# HT-1080 = test: Antiproliferative activity against human HT-1080 cells expressing N-Ras Q61K mutant assessed as decrease in cell growth incubated for 72 hrs by CellTiter-Glo based luminescence assay; type: functional; details: HT-1080, 72 h
# Procedure, shortened: (§2)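 Cells treated over 1 nmol/L to 20 μmol/L in 0.1% DMSO for 72 h at 37°C, 5% CO₂. Viable cells read by CellTiter-Glo luminescence. EC50 derived from proliferation data.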
# [2] = Inhibition of MEK in human SK-MEL-28 cells expressing B-Raf V600E mutant assessed as inhibition of ERK phosphorylation incubated for 60 mins by Western blotting analysis; type: cell-based; details: SK-MEL-28, 1 h; procedure, shortened: as §1
# [3] = Cytotoxicity against human HMEC cells assessed as decrease in cell growth incubated for 72 hrs by CellTiter-Glo based luminescence assay; type: toxicity; procedure, shortened: as §2
# [4] = Inhibition of MEK in human A375P cells expressing B-Raf V600E mutant assessed as inhibition of ERK phosphorylation incubated for 60 mins by Western blotting analysis; type: cell-based; details: 1 h; procedure, shortened: as §1
# [5] = Inhibition of MEK in human HFF cells assessed as inhibition of ERK phosphorylation incubated for 60 mins by Western blotting analysis; type: cell-based; details: 1 h; procedure, shortened: as §1
# [6] = Inhibition of MEK in human PrEC cells assessed as inhibition of ERK phosphorylation incubated for 60 mins by Western blotting analysis; type: cell-based; details: 1 h; procedure, shortened: as §1
# WM-NCI = test: Inhibition of MEK in human WM-NCI cells assessed as decreased ERK phosphorylation at 2 micromol/L incubated for 60 mins by Western blotting analysis; type: cell-based; details: dose 2.0 µmol/L
# [7] = Antiproliferative activity against human A375P cells expressing B-Raf V600E mutant assessed as decrease in cell growth incubated for 72 hrs by CellTiter-Glo based luminescence assay; type: functional; procedure, shortened: as §2
# [8] = Inhibition of MEK in human SK-MEL-2 cells expressing N-Ras2 Q61R mutant assessed as inhibition of ERK phosphorylation incubated for 60 mins by Western blotting analysis; type: cell-based; details: SK-MEL-2, 1 h; procedure, shortened: as §1
# [9] = Inhibition of MEK in human COLO 205 cells expressing B-Raf V600E mutant assessed as inhibition of ERK phosphorylation incubated for 60 mins by Western blotting analysis; type: cell-based; details: COLO 205, 1 h; procedure, shortened: as §1
# [10] = Inhibition of MEK in human HT-1080 cells expressing N-Ras2 Q61K mutant assessed as inhibition of ERK phosphorylation incubated for 60 mins by Western blotting analysis; type: cell-based; details: HT-1080, 1 h; procedure, shortened: as §1
# Melanocyte [11] = test: Inhibition of MEK in normal human Melanocyte cells assessed as decreased ERK phosphorylation at 2 micromol/L incubated for 60 mins by Western blotting analysis; type: cell-based; details: dose 2.0 µmol/L
# SK-MEL-28 = test: Antiproliferative activity against human SK-MEL-28 cells expressing B-Raf V600E mutant assessed as decrease in cell growth incubated for 72 hrs by CellTiter-Glo based luminescence assay; type: functional; details: SK-MEL-28, 72 h; procedure, shortened: as §2
# [12] = Inhibition of MEK in human HT-29 cells expressing B-Raf V600E mutant assessed as inhibition of ERK phosphorylation incubated for 60 mins by Western blotting analysis; type: cell-based; details: HT-29, 1 h; procedure, shortened: as §1
# HT-29 = test: Antiproliferative activity against human HT-29 cells expressing B-Raf V600E mutant assessed as decrease in cell growth incubated for 72 hrs by CellTiter-Glo based luminescence assay; type: functional; details: HT-29, 72 h; procedure, shortened: as §2
# SK-MEL-2 = test: Antiproliferative activity against human SK-MEL-2 cells expressing N-Ras Q61R mutant assessed as decrease in cell growth incubated for 72 hrs by CellTiter-Glo based luminescence assay; type: functional; details: SK-MEL-2, 72 h; procedure, shortened: as §2
# WM35 = test: Inhibition of MEK in human WM35 cells assessed as decreased ERK phosphorylation at 2 micromol/L incubated for 60 mins by Western blotting analysis; type: cell-based; details: dose 2.0 µmol/L
# HCT-116 = test: Antiproliferative activity against human HCT-116 cells expressing K-Ras G13D mutant assessed as decrease in cell growth incubated for 72 hrs by CellTiter-Glo based luminescence assay; type: functional; details: HCT-116, 72 h; procedure, shortened: as §2
# COLO 205 = test: Antiproliferative activity against human COLO 205 cells expressing B-Raf V600E mutant assessed as decrease in cell growth incubated for 72 hrs by CellTiter-Glo based luminescence assay; type: functional; details: COLO 205, 72 h; procedure, shortened: as §2
# WM-3434 = test: Inhibition of MEK in human WM-3434 cells assessed as decreased ERK phosphorylation at 2 micromol/L incubated for 60 mins by Western blotting analysis; type: cell-based; details: dose 2.0 µmol/L
# [13] = Inhibition of MEK in human Malme-3M cells expressing B-Raf V600E mutant assessed as inhibition of ERK phosphorylation incubated for 60 mins by Western blotting analysis; type: cell-based; details: 1 h; procedure, shortened: as §1
# Malme-3M = test: Antiproliferative activity against human Malme-3M cells expressing B-Raf V600E mutant assessed as decrease in cell growth incubated for 72 hrs by CellTiter-Glo based luminescence assay; type: functional; procedure, shortened: as §2
# [14] = Cytotoxicity against human HFF cells assessed as decrease in cell growth incubated for 72 hrs by CellTiter-Glo based luminescence assay; type: toxicity; procedure, shortened: as §2
# [15] = Cytotoxicity against human PrEC cells assessed as decrease in cell growth incubated for 72 hrs by CellTiter-Glo based luminescence assay; type: toxicity; procedure, shortened: as §2
# [16] = Inhibition of MEK in human HCT-116 cells expressing K-Ras2 G13D mutant assessed as inhibition of ERK phosphorylation incubated for 60 mins by Western blotting analysis; type: cell-based; details: HCT-116, 1 h; procedure, shortened: as §1
# [17] = target: RAF proto-oncogene serine/threonine-protein kinase (Homo sapiens, UniProt P04049); test: Inhibition of c-Raf (unknown origin) assessed as apparent inhibition constant; details: read-out: Ki(app)
# Melanocyte [18] = test: Induction of cell cycle arrest in normal human Melanocyte cells assessed as accumulation of cells at G1 phase at 10 uM incubated for 24 hrs by flow cytometry analysis; type: toxicity, cell-based
# Procedure, shortened: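 Normal human melanocytes exposed to 1 and 10 μmol/L for 24 h. Cell cycle distribution measured by flow cytometry on a FACScan.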
# A375P = test: Anti-tumor activity against human A375P cells xenografted in nude mouse assessed as decreased tumorigenesis at 50 mg/kg administered daily for 21 days and then observed an additional 14 days following cessation of treatment and measured after 55 days; type: functional, organism-based; details: time 21.0 day
# Procedure, shortened: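 Female nude mice, 8–12 weeks old, injected s.c. with 5×10^6 A375P cells in Matrigel. Treatment began 3 weeks later at tumor volume 150–250 mm³, groups of eight randomized. Daily i.p. dosing for 21 days in 2% N,N-dimethylacetamide/2% Cremophor EL/96% acidified water (pH ~4–5), vehicle controls. Caliper tumor volume twice weekly for 55 days; mean ±SE.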
# [19] = Toxicity in nude mouse xenografted with human A375P cells assessed as body weight change at 50 mg/kg administered daily for 21 days and then observed an additional 14 days following cessation of treatment; type: organism-based; details: in vivo, 504 h, time 21 day
# [20] = In vivo inhibition of ERK phosphorylation in human A375P cells xenografted in nude mouse at 50 mg/kg administered daily for 21 days and then observed an additional 14 days following cessation of treatment relative to control; type: functional; details: 504 h, time 21 day
# [21] = Inhibition of BRAF V599E mutant (unknown origin) assessed as apparent inhibition constant incubated for 25 mins in presence of gamma-[33P]ATP; parameters: species or system Homo sapiens; details: read-out: Ki(app)
# RAF proto-oncogene serine/threonine-protein kinase, sequence (P04049 whole entry): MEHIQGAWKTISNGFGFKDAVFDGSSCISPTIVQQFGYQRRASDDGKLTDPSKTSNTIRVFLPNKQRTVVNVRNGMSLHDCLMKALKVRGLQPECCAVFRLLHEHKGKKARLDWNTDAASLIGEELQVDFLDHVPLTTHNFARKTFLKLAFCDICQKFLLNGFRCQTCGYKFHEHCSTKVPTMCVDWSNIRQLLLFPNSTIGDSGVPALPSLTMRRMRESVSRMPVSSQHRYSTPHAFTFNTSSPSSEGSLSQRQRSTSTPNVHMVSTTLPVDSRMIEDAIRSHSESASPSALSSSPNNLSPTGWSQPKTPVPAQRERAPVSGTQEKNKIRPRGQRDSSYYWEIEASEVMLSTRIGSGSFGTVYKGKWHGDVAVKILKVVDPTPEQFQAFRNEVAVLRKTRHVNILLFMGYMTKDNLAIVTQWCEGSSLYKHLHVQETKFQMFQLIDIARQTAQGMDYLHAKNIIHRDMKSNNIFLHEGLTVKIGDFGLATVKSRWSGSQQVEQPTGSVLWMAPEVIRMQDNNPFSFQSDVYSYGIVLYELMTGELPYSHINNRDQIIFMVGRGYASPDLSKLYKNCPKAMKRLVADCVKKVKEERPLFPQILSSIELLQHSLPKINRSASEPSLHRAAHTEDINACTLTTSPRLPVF
EC50 (HT-1080) [nM],EC50 (SK-MEL-28) [nM],EC50 (HT-29) [nM],EC50 (SK-MEL-2) [nM],EC50 (HCT-116) [nM],EC50 (COLO 205) [nM],Compound,EC50 at 72 h [3] [nM],EC50 [7] [nM],EC50 (Malme-3M) [nM],EC50 at 72 h [14] [nM],EC50 at 72 h [15] [nM],also measured
1600,220,360,360,2200,230,O=C(NOCC1CC1)c1ccc(F)c(F)c1Nc1ccc(I)cc1Cl [CI-1040],580,240,440,4900,490,EC50 [1]: 11 nM; EC50 [2]: 86 nM; EC50 [4]: 210 nM; EC50 [5]: 4800 nM; EC50 [6]: 39 nM; inhibition (WM-NCI): Active; EC50 [8]: 290 nM; EC50 [9]: 47 nM; EC50 [10]: 66 nM; inhibition (Melanocyte [11]): Active; EC50 [12]: 88 nM; inhibition (WM35): Active; inhibition (WM-3434): Active; EC50 [13]: 520 nM; EC50 [16]: 61 nM
13000,120,870,550,4600,100,CN(C)CCOc1ccc(-c2nc(-c3ccncc3)c(-c3ccc4c(c3)CC/C4=N\O)[nH]2)cc1 [SB590885],9200,370,150,> 12000,> 13000,Ki [17]: 1.72 nM; Activity (Melanocyte [18]): Toxic; Activity (A375P): Active; Activity [19]: Toxic; inhibition in vivo at 50 mg/kg [20]: ~50%
–,–,–,–,–,–,CNC(=O)c1cc(Oc2ccc(NC(=O)Nc3ccc(Cl)c(C(F)(F)F)c3)cc2)ccn1 [SORAFENIB],–,–,–,–,–,Ki [21]: 38 nM
